From PMC5586474 (Journal of the American Heart Association: Cardiovascular …, 2017)

Key:
[1] = tested on: ACKR3:α1A‐AR; test: PLA, ACKR3:α1A‐AR interaction in hVSMCs; type: cell-based, human; details: peptide 10 μmol/L, 30 minutes, 37°C; vs vehicle; Figure 8B; n=3
Outline: (§1)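 hVSMCs got vehicle or test peptide (10 μmol/L, 30 min, 37°C), were washed, fixed in 4% PFA (15 min, RT) and blocked overnight at 4°C in 3% BSA/PBS. Receptor‐specific primaries (1:500) ran 105 min at 37°C, then PLA probes (1:5) 60 min, ligation 30 min and amplification 100 min, all at 37°C. DAPI‐mounted spots were counted per cell from 10 images per condition per experiment.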

[2] = tested on: ACKR3:α1B‐AR; test: PLA, ACKR3:α1B‐AR interaction in hVSMCs; type: cell-based, human; details: peptide 10 μmol/L, 30 minutes, 37°C; vs vehicle; Figure 8B; n=3
Outline: as §1

[3] = tested on: ACKR3:α1D‐AR; test: PLA, ACKR3:α1D‐AR interaction in hVSMCs; type: cell-based, human; details: peptide 10 μmol/L, 30 minutes, 37°C; vs vehicle; Figure 8B; n=3
Outline: as §1

[4] = tested on: ACKR3:CXCR4; test: PLA, ACKR3:CXCR4 interaction in hVSMCs; type: cell-based, human; details: peptide 10 μmol/L, 30 minutes, 37°C; vs vehicle; Figure 8B; n=3
Outline: as §1

[5] = tested on: CXCR4:α1B‐AR; test: PLA, CXCR4:α1B‐AR interaction in hVSMCs; type: cell-based, human; details: peptide 10 μmol/L, 30 minutes, 37°C; vs vehicle; Figure 8B; n=3
Outline: as §1

[6] = tested on: CXCR4:α1D‐AR; test: PLA, CXCR4:α1D‐AR interaction in hVSMCs; type: cell-based, human; details: peptide 10 μmol/L, 30 minutes, 37°C; vs vehicle; Figure 8B; n=3
Outline: as §1

[7] = tested on: rat mesenteric arteries; test: Pressure myography, PE‐induced vasoconstriction of isolated mesenteric arteries; set-up: species or system rat (Sprague‐Dawley); details: TM peptide 100 μmol/L vs vehicle; 80 mm Hg; Figure 9G; n=3
Outline: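 Mesenteric arteries from male Sprague-Dawley rats (isoflurane 3.5% anaesthesia) kept in bicarbonate salt buffer (130 mmol/L NaCl, 4.7 mmol/L KCl, 5.5 mmol/L d-glucose, 1.16 mmol/L CaCl₂), gassed 95% O₂/5% CO₂, 37°C. Vessels pressurized to 80 mm Hg, pretreated with vehicle or test peptide (10 or 100 μmol/L). Cumulative PE added to bath; dose-response curves fitted by nonlinear regression.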

[8] = tested on: α1‐AR; test: PE‐induced IP3 production; type: cell-based, human; details: 1 μmol/L PE; for effect of α1‐AR antagonist on PE‐induced IP3 production: antagonist 10 μmol/L, 30 minutes, 37°C, Figure 5E
[9] = target: ACKR3 (Homo sapiens, UniProt P25106); test: PRESTO‐Tango β‐arrestin 2 recruitment assay for ACKR3; type: cell-based; details: HTLA cells, overnight, 37°C, n=3
Sequence of ACKR3 (P25106 whole entry): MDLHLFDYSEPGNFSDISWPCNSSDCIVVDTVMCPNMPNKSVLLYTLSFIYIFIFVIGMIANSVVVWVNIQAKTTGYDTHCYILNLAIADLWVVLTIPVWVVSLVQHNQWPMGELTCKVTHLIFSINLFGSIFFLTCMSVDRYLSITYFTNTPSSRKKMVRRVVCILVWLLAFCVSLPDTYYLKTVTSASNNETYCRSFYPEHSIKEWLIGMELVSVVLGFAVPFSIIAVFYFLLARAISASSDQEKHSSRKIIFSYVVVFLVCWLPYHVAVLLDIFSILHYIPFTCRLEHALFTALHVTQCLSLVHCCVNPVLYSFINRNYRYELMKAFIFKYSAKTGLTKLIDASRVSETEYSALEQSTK

[10] = tested on: rat mesenteric arteries; details: isolated mesenteric rat arteries; cited from earlier work
[11] = tested on: α1b‐AR; test: PRESTO‐Tango β‐arrestin 2 recruitment assay for α1b‐AR; type: cell-based; details: PE plus 10 μmol/L TM peptide; HTLA cells, overnight, 37°C; Figure 9C; n=3
Outline: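 HTLA cells were transfected with the α1B‐AR‐Tango plasmid (1.5 μg, Lipofectamine 3000). The next day they were replated at 1×10⁵/well on poly‐L‐lysine and left to attach for ≥4 h. PE ± 10 μmol/L test peptide, made at twice final concentration in medium, was added 1:1 and incubated overnight at 37°C. Luminescence was read with Bright‐Glo in HBSS/20 mmol/L HEPES, as % of RLU at […].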

| Molecule | effect of TM peptide on PLA signals for ACKR3:α1A‐AR [1] | effect of TM peptide on PLA signals for ACKR3:α1B‐AR [2] | effect of TM peptide on PLA signals for ACKR3:α1D‐AR [3] | effect of TM peptide on PLA signals for ACKR3:CXCR4 [4] | effect of TM peptide on PLA signals for CXCR4:α1B‐AR [5] | effect of TM peptide on PLA signals for CXCR4:α1D‐AR [6] | effect of α1‐AR antagonist on PE‐induced IP3 production ([8]; 5 minutes, n=3) | other results |
| --- | --- | --- | --- | --- | --- | --- | --- | --- |
| DDDLHVTQCLSLVHCCVNPVLYSFIN [TM7] | significantly increased the number of PLA signals for ACKR3:α1A‐AR complexes | did not alter signals | did not alter signals | reduced after incubation with all TM peptide analogs (TM2>TM4>TM7) | did not significantly affect signals | did not significantly affect signals |  | effect of TM peptide on potency of PE to induce vasoconstriction (significance) [7]: P>0.05 versus vehicle |
| CNC[C@H](O)c1cccc(O)c1 [PE, Phenylephrine] |  |  |  |  |  |  |  | increase of cellular IP3 concentrations on PE stimulation after NT siRNA ([8]; hVSMCs incubated with NT siRNA, Figure 5D, n=4): 4.8 fold; increase of cellular IP3 concentrations on PE stimulation ([8]; hVSMCs without siRNA, 5 minutes, Figure 2B, n=3): 5.3 fold |
| CXCL11: natural ACKR3 agonist; chemokine, from Protein Foundry |  |  |  |  |  |  |  | EC50 ([9]; read-out: EC50 for β‐arrestin 2 recruitment to ACKR3, agonist, luminescence, Figure 2A, mean±SEM): 16.5 ± 4.9 nM |
| COc1cc2nc(N3CCN(C(=O)c4ccco4)[C@H]4CCCC[C@H]43)nc(N)c2cc1OC (racemic) [cyclazosin, Cyclazosin] |  |  |  |  |  |  | could be inhibited |  |
| VVCILWLLAFCVSLPDTYYLDD [TM4] | without affecting ACKR3:α1A/D‐AR interactions | reduced PLA signals for ACKR3:α1B‐AR complexes | without affecting ACKR3:α1A/D‐AR interactions | reduced after incubation with all TM peptide analogs (TM2>TM4>TM7) | increased signals for CXCR4:α1B‐AR complexes | did not affect signals for CXCR4:α1D‐AR complexes |  | effect of TM peptide on potency of PE to induce vasoconstriction (significance) [7]: P>0.05 versus vehicle |
| COc1ccccc1N1CCN(CCN2C(=O)CC3(CCCC3)CC2=O)CC1 [BMY 7378] |  |  |  |  |  |  | could be inhibited |  |
| CXCL12: natural ACKR3 agonist; cognate ligand of CXCR4 and ACKR3, from Protein Foundry |  |  |  |  |  |  |  | CXCL12 effect on PE‐induced signaling in the presence of the TM2 peptide ([8]; hVSMCs, TM2 10 μmol/L plus CXCL12 1 μmol/L, Figure 9E): did not enhance PE‐induced signaling; effect on PE‐induced vasoconstriction [10]: attenuates PE‐induced vasoconstriction |
| YILNLAIADLWVVLTIPVWVVDDD [TM2] | did not affect signals for ACKR3:α1A‐AR complexes | significantly reduced PLA signals | significantly reduced PLA signals | reduced after incubation with all TM peptide analogs (TM2>TM4>TM7) | increased signals for CXCR4:α1B‐AR complexes | did not affect signals for CXCR4:α1D‐AR complexes |  | activation of ACKR3 by TM peptide (β‐arrestin 2 recruitment) ([9]; peptide alone, Figure 9A): without intrinsic agonist activity within the tested range of concentrations; effect of TM peptide on PE‐induced β‐arrestin 2 recruitment to α1b‐AR [11]: did not inhibit β‐arrestin 2 recruitment to recombinant α1b‐AR on PE stimulation |
| Cc1ccc(N(CC2=NCCN2)c2cccc(O)c2)cc1 [phentolamine, Phentolamine] |  |  |  |  |  |  | could be inhibited |  |
